Assays:
Nitric oxide synthase 1 [1] = biological target: T1, Nitric oxide synthase 1 (Rattus norvegicus, UniProt P29476); test: Inhibitory activity against isomeric form of Neuronal nitric oxide synthase measured by citrulline assay
How it was run: (§1)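 Rat brain cytosol as nNOS source. Incubated 20 min at ambient temperature with 10 μM purified L-[2,3-3H]arginine, 1 mM NADPH, 2 mM CaCl2 and varying inhibitor. Stopped with EGTA/EDTA/HEPES buffer, pH 5.5. [3H]citrulline separated on Dowex 50WX-8 (Na+) and counted by liquid scintillation. IC50 reported.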

Rattus norvegicus [2] = species on record: Rattus norvegicus; test: Reversal of ACh-induced relaxation in rat thoracic aorta; type: functional
How it was run: (§2)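 Male Sprague-Dawley rat (350–375 g) thoracic aortic rings, endothelium spared, held at 1.25 g resting tension in Krebs buffer (pH 7.4) with 5 μM indomethacin, 37 °C, 5% CO2 in O2. After 1 h equilibration: 1 μM phenylephrine precontraction, then 1 μM ACh relaxation to plateau. Cumulative inhibitor additions, each to plateau, give a concentration-response curve for reversal of the relaxation.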

Nitric oxide synthase 1 [3] = biological target: T1, Nitric oxide synthase 1; test: Inhibition of arginine to citrulline conversion by Neuronal nitric oxide synthase from rat brain; how it was run: as §1
Rattus norvegicus [4] = species on record: Rattus norvegicus; test: Effective concentration for reversal of ACh-induced relaxation in rat thoracic aorta; type: functional; how it was run: as §2
[5] = biological target: T2, Nitric oxide synthase, inducible (Mus musculus, UniProt P29477); test: Inhibition of radiolabeled arginine conversion to citrulline by isomeric form of Inducible nitric oxide synthase from mouse RAW 264.7 cells; type: cell-based
T2 sequence (P29477 whole entry): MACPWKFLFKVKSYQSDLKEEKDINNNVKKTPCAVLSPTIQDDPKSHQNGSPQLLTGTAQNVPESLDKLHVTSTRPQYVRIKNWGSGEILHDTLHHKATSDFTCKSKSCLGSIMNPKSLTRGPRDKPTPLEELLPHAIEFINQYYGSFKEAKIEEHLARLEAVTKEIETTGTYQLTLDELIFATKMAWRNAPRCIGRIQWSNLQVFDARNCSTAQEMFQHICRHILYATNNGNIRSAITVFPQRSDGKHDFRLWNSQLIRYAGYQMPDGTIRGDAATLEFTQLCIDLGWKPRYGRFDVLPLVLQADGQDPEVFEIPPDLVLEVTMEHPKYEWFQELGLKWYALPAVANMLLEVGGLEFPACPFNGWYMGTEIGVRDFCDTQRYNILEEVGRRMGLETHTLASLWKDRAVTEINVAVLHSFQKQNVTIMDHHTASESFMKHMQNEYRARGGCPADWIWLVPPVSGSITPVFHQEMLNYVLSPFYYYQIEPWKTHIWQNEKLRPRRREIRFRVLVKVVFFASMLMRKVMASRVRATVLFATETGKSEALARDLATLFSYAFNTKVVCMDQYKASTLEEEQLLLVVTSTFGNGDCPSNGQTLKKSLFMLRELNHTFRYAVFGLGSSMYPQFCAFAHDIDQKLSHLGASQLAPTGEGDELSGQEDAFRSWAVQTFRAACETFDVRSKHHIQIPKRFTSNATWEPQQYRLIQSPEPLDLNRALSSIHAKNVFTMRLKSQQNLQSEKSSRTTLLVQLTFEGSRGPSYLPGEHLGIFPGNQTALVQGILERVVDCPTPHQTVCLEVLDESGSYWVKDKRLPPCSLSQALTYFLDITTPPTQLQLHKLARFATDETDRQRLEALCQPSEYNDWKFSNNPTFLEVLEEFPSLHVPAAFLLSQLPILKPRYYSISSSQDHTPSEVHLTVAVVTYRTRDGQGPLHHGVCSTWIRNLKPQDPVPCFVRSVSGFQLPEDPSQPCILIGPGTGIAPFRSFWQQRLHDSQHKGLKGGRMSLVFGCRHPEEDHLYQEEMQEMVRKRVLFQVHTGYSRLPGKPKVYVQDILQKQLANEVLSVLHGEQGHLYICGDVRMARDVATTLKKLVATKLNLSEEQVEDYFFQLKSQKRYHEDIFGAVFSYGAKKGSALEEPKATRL
How it was run: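 Incubated 20 min at ambient temperature with 10 μM [3H]arginine, 1 mM NADPH, no Ca2+, and varying inhibitor. Stopped with EGTA/EDTA buffer, pH 5.5; [3H]citrulline separated on Dowex cation exchanger and counted by scintillation. IC50.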

Nitric oxide synthase 3 = biological target: T3, Nitric oxide synthase 3 (Bos taurus, UniProt P29473); test: Inhibitory activity of conversion of radiolabeled arginine to citrulline by isomeric form of nitric oxide synthase Endothelial nitric oxide synthase from cultured bovine aortic endothelial cells; type: cell-based, Endothelial cell
T3 sequence (P29473 whole entry): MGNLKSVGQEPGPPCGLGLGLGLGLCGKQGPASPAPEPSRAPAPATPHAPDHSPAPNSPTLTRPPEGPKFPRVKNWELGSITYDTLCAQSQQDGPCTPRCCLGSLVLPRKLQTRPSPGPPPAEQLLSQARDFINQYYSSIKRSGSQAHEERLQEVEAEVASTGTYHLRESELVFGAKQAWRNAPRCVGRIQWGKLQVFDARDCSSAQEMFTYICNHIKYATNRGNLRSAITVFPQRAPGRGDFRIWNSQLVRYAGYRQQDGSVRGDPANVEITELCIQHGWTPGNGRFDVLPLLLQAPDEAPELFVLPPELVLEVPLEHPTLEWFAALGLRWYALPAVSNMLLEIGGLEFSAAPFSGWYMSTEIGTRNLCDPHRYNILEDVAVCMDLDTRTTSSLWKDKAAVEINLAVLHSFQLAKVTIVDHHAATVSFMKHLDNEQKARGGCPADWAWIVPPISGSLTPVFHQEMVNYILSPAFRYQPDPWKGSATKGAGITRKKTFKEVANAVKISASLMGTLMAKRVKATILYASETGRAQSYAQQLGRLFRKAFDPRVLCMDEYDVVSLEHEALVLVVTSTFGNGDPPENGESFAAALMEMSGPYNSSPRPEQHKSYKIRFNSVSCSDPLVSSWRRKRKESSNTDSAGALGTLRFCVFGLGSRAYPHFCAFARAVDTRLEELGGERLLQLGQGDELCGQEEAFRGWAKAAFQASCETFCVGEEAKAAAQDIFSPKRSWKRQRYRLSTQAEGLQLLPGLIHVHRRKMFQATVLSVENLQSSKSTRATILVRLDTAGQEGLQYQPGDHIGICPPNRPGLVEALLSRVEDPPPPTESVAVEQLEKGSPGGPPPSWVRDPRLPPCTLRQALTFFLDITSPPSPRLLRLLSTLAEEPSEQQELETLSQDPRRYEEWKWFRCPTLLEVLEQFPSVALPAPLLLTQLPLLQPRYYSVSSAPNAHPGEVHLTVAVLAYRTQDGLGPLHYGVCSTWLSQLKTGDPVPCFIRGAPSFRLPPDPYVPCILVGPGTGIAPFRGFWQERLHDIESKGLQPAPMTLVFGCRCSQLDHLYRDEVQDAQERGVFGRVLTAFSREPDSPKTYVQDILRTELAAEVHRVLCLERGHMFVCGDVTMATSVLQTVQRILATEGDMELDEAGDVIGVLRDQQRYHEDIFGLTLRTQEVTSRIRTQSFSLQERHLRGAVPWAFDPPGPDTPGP
How it was run: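 eNOS taken from the CHAPS-solubilized particulate fraction of cultured bovine aortic endothelial cells. Incubated 20 min at ambient temperature with 10 μM L-[2,3-3H]arginine, 1 mM NADPH, 2 mM CaCl2 and graded inhibitor. Stopped at pH 5.5 with EGTA/EDTA; [3H]citrulline isolated on cation-exchange column and counted by scintillation. IC50.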

Rattus norvegicus [6] = species on record: Rattus norvegicus; test: Percent reversal of ACh-induced relaxation at 100 uM in rat thoracic aorta; type: functional
Rattus norvegicus [7] = species on record: Rattus norvegicus; test: Inhibitory activity against N-methyl-D-aspartate (NMDA)-induced cyclic GMP accumulation in rat cerebellar slices; type: functional
How it was run: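 Cerebellar slices (0.3 mm, coronal and sagittal) from 8–10-day-old rats, preincubated 105 min in Krebs buffer under 95% O2/5% CO2 at 37 °C, then equilibrated 15 min. Test compound added, followed by 500 μM NMDA for 3 min. Stopped with 50 mM sodium acetate and flash-frozen in liquid nitrogen; cGMP measured by radioimmunoassay after sonication.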

Rattus norvegicus [8] = species on record: Rattus norvegicus; test: E max (%) calculated for reversal of ACh-induced relaxation in rat thoracic aorta; type: functional
How it was run: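 Male Sprague-Dawley rat (350–375 g) thoracic aortic rings, endothelium preserved, held at 1.25 g resting tension at 37 °C in Krebs buffer (pH 7.4) containing 5 μM indomethacin, gassed with 5% CO2 in O2. After 1 h equilibration, rings were precontracted with 1 μM phenylephrine and relaxed with 1 μM ACh. Inhibitor was then added cumulatively, plateau between additions, to build a reversal concentration-response curve.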

T1 sequence (P29476 whole entry): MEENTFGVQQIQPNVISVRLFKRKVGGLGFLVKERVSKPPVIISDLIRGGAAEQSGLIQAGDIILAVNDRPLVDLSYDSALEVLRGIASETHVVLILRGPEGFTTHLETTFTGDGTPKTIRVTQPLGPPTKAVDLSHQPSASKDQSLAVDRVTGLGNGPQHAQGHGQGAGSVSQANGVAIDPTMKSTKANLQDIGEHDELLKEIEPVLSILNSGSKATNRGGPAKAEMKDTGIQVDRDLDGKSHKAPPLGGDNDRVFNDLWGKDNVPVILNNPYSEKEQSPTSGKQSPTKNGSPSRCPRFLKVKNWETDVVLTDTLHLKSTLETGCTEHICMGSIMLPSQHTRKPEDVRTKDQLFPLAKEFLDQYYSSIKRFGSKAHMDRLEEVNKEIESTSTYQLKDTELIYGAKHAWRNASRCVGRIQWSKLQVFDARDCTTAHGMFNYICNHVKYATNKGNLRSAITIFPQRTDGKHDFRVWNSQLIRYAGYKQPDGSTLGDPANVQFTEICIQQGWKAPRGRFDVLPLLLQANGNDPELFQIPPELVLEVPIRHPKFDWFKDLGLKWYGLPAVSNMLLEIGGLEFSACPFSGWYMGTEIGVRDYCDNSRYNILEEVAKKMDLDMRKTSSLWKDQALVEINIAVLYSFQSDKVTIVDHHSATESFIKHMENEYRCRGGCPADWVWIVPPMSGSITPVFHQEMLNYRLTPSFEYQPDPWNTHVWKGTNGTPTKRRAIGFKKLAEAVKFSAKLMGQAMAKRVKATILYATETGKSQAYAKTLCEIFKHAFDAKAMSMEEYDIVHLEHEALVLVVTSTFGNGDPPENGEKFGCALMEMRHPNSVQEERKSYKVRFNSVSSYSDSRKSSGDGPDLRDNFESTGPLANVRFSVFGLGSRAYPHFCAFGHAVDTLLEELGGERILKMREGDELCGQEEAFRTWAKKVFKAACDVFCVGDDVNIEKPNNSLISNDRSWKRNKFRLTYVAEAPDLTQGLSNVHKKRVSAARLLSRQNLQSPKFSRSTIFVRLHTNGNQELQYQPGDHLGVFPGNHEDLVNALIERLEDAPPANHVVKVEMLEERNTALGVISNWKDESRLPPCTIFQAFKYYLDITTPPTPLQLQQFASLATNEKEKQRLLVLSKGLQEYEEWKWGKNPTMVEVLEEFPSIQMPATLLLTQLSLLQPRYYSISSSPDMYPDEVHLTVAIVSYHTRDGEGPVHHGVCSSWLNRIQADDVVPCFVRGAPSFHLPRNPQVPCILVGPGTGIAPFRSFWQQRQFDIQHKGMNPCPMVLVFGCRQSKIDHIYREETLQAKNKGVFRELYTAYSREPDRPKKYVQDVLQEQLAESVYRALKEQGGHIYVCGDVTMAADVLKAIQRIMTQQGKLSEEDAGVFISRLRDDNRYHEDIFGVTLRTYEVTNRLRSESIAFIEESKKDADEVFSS

| Compound | IC50 (Nitric oxide synthase 1 [1]) [µM] | IC50 (Nitric oxide synthase 1 [3]) [µM] | IC50 [5] [µM] | IC50 (Nitric oxide synthase 3) [µM] | also measured |
| --- | --- | --- | --- | --- | --- |
| Cc1ccc([N+](=O)[O-])c(N)c1 | 70 |  |  |  |  |
| Cc1ccc([N+](=O)[O-])c(NCCC[C@H](N)CO)c1 |  | 3 | 5 | 40 | Emax (Rattus norvegicus [2]): 106%; EC50 (Rattus norvegicus [4]): 17 µM |
| Cc1ccc([N+](=O)[O-])c(OCCC[C@H](N)C(=O)O)c1 |  | 4 | 80 | 10 |  |
| Cc1cccc(SCCC[C@H](N)C(=O)O)c1 |  | > 100 | > 100 |  |  |
| Cc1ccc([N+](=O)[O-])c(NCCCCN)c1 |  | 2.5 | 9 | 20 |  |
| CNC(=N)NCCC[C@H](N)C(=O)O [TILARGININE] |  |  |  |  | IC50 (Rattus norvegicus [7]): 3 µM; EC50 (Rattus norvegicus [4]): 14 µM; Emax (Rattus norvegicus [8]): 119% |
| N=C(NCCC[C@H](N)C(=O)O)N[N+](=O)[O-] [NITROARGININE] |  |  | 14 |  | IC50 (Rattus norvegicus [7]): 0.2 µM; EC50 (Rattus norvegicus [4]): 3 µM; Emax (Rattus norvegicus [8]): 138% |
| Cc1cccc(NCCC[C@H](N)C(=O)O)c1 |  | > 100 | > 100 |  |  |

Second part, led by results:

| IC50 (Nitric oxide synthase 1 [1]) [µM] | IC50 (Nitric oxide synthase 1 [3]) [µM] | IC50 [5] [µM] | IC50 (Nitric oxide synthase 3) [µM] | Compound | also measured |
| --- | --- | --- | --- | --- | --- |
| 30 |  |  | 60 | N[C@@H](CCCNc1c([N+](=O)[O-])cccc1[N+](=O)[O-])C(=O)O |  |
| > 100 |  | > 100 |  | Cc1ccc(NCCC[C@H](N)C(=O)O)c([N+](=O)[O-])c1 |  |
|  | > 100 | > 100 |  | N[C@@H](CCCNc1cc(O)ccc1[N+](=O)[O-])C(=O)O |  |
| > 100 |  | > 100 |  | N[C@@H](CCCNc1ccc(C(=O)O)cc1[N+](=O)[O-])C(=O)O |  |
| 100 |  |  |  | N[C@@H](CCCNc1ccc([N+](=O)[O-])cc1[N+](=O)[O-])C(=O)O |  |
|  | 2.5 | 11 | 5 | Cc1ccc([N+](=O)[O-])c(NCCC[C@H](N)C(=O)O)c1 | Emax at 100 µM (Rattus norvegicus [6]): 41%; IC50 (Rattus norvegicus [7]): 33 µM |
|  | 5 | 4 | 9 | Cc1ccc([N+](=O)[O-])c(SCCC[C@H](N)C(=O)O)c1 | IC50 (Rattus norvegicus [7]): 37 µM |
| > 100 |  | > 100 | > 100 | N[C@@H](CCCNc1ccc(F)cc1[N+](=O)[O-])C(=O)O |  |
| 100 |  | > 100 | 100 | N[C@@H](CCCNc1ccccc1[N+](=O)[O-])C(=O)O |  |
|  | > 100 | > 100 |  | Cc1ccc([N+](=O)[O-])c(NCC[C@H](N)C(=O)O)c1 |  |
| > 100 |  | > 100 |  | N[C@@H](CCCNc1ccc(C(F)(F)F)cc1[N+](=O)[O-])C(=O)O |  |
